STAT1 act-1: STAT1 signaling activation; NIH 3T3 STAT1-luciferase reporter, IFN-gamma, luminescence; 100% = IFN-gamma alone, no compound; activation (% of control), % at 5.5 µM; actives 2.6% (n = 200,000); AID 932;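 active = activation above the screen-wide mean activation plus 3 SD, cut at about 130% in these data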
STAT1 blocker: reduces IFN-gamma driven STAT1 reporter signal; NIH 3T3 STAT1-luciferase reporter, luminescence; inhibition, % at 5.5 µM; actives 0.35% (n = 200,000); AID 920;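 active = inhibition above a set limit, the mean inhibition across all tested compounds plus 3 SD, cut at about 34% in these data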
STAT3 inh: STAT3 signaling inhibition. U3A cells, IL-6 STAT3-luciferase reporter, luminescence; host cell line lacks STAT1. inhibition, % at 5.5 µM. actives 0.89% (n = 190,000). AID 862;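 active = inhibition above the mean inhibition across all screened compounds plus 3 SD, cut at about 44% in these data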
STAT3 act-1: STAT3 signaling activation; U3A cells, IL-6 STAT3-luciferase reporter, luminescence; 100% = signal with IL-6 EC80 alone; activation (% of control), % at 5.6 µM; actives 0.91% (n = 190,000);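 active = activation above the screen-wide mean of compound activation plus 3 SD, cut at about 130% in these data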
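Test system: STAT3-luciferase reporter U3A cells; Detection: reporter luminescence signal; Times: 1 h compound pre-exposure, 6 h IL-6 stimulation, 37 °C; Benchmarks: IL-6-only high control; Also added: IL-6 stimulus at 33 ng/mL final.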
STAT3 act-2: STAT3 activation, confirmation assay | shares compounds with STAT3 act-1 | U3A STAT3-luciferase reporter, IL-6 potentiation, luminescence; U3A cells lack STAT1; 100 means same as IL-6 alone | potentiation (% of control), % at 5.7 µM | actives 64% (n = 1,200) | AID 1267;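 active = percent activation of the STAT3 luciferase reporter above a set limit taken from the earlier primary screen, cut at about 130% in these data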
NFkB act STAT3ct: NF-kappaB activation in STAT3 activator counter-screen; AID 1309; activation (% of control), % at 5.7 µM; human cells, NF-kappaB reporter activation; shares compounds with STAT3 act-1; actives 11% (n = 1,200); in the data active = activation above about 120%;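 also: reporter induced by TNF-alpha stimulation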
STAT1 act-2: activates STAT1, counter-screen to STAT3 activators | AID 1318 | shares compounds with STAT3 act-1 | NIH 3T3 STAT1-luciferase reporter, IFN-gamma, luminescence | activation (% of control), % at 5.7 µM | actives 13% (n = 1,200);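 active = activation above the solvent-only control well mean plus 3 SD, set per screening run, cut at about 120% in these data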
Hits are given with their value; i = inactive; nt = not tested or not shown. Hits are enriched below; roughly 4.3% of the tested compounds scored in any of these assays.

SMILES	STAT1 act-1	STAT1 blocker	STAT3 inh	STAT3 act-1	STAT3 act-2	NFkB act STAT3ct	STAT1 act-2
COc1ccc(/C=C/CN2CCCC(C(=O)c3ccc(OC)c(F)c3)C2)cc1 (stereo unspecified)	i	i	i	i	nt	nt	nt
O=C(Nc1cccc(F)c1)c1c(O)c2cccc3c2n(c1=O)CCC3	i	i	i	142	143	i	i
CN1CCN(CCCNC(=O)c2cc3c(-c4ccc(Cl)cc4)nn(C)c3s2)CC1	i	i	i	173	149	i	i
C=CCNc1sc(C(=O)c2ccccc2)c(N)c1-c1nc2ccccc2s1	i	i	i	143	i	i	i
CC(=O)NC1C(=O)N=C(SCc2ccccc2)NC1=O (stereo unspecified)	i	i	i	i	nt	nt	nt
CC(Oc1ccc(F)cc1)C(=O)Nc1ccc2ccccc2c1 (stereo unspecified)	i	i	i	139	136	i	i
COc1ccccc1N(C(C)=O)c1nc(C)cc(C)c1C#N	i	i	i	165	152	i	i
CCOCCCNC(=O)C(NC(=O)Cc1c[nH]c2ccccc12)c1ccccc1 (stereo unspecified)	i	i	i	144	135	i	i
CCOc1ccccc1NC(=O)c1nc(-c2ccccc2)oc1C	i	i	i	141	i	i	i
Nc1cnc(-c2ccccc2)nc1Cl	i	i	i	i	nt	nt	nt
CCOn1c(=O)c(-c2cc3ccccc3o2)[n+]([O-])c2ccccc21	i	i	i	154	179	128	158
O=C(Nc1ccc(NC(=O)c2ccco2)nc1)c1ccccn1	i	i	i	i	nt	nt	nt
CC(=O)c1ccc(N2C(=O)[C@@H]3C(CCC(N)=O)NC4(C(=O)Nc5c4ccc(Cl)c5C)[C@@H]3C2=O)cc1 (stereo partly specified)	i	i	i	137	i	i	i
CCC(=O)NCCSc1c[nH]c2ccccc12	i	i	i	145	141	i	i
Nc1ccc(-c2nc3ccc(N)cc3[nH]2)cc1	i	i	i	i	nt	nt	nt
CCCC(=O)NCCc1nc2cc([N+](=O)[O-])ccc2n1C	i	i	i	i	nt	nt	nt
Cc1ccc(CNC(=O)C2CC(c3ccccc3[N+](=O)[O-])=NO2)cc1 (stereo unspecified)	i	i	i	156	174	i	i
c1ccc2c(c1)CCCN2Cc1nnc2n1CCCCC2	i	i	i	140	i	i	i
Cn1nc(-c2ccc(Cl)cc2)c2cc(C(=O)NCC3CCCO3)sc21 (stereo unspecified)	i	i	i	167	147	i	i
CCOC(=O)c1ccc(N/C=C/C(=O)c2ccc(OC)cc2)cc1	i	i	i	i	nt	nt	nt
CS(=O)(=O)Nc1cccc2[nH]ncc12	i	i	i	i	nt	nt	nt
CN(C)C(=O)N1CCC(C(=O)NCc2cccs2)CC1	i	i	i	145	i	i	i
Cc1cnc(NC(=O)c2c(O)c3cccc4c3n(c2=O)CCC4)s1	i	i	i	165	149	i	i
O=C(Nc1nnc(-c2ccccc2Cl)o1)c1nc2ccccc2s1	i	i	i	159	140	i	i
CCOc1ccccc1-n1nnnc1SCc1nc2ccccc2s1	i	i	i	166	156	i	128
SMILES	STAT1 act-1	STAT1 blocker	STAT3 inh	STAT3 act-1	STAT3 act-2	NFkB act STAT3ct	STAT1 act-2
Cc1cccc(N/C(N)=N/c2nc(C(F)(F)F)cc(=O)[nH]2)c1C	i	i	i	i	nt	nt	nt
CCOC(=O)c1cnn(-c2ncnc3sc4c(c23)CCC4)c1N	i	i	i	148	149	i	i
O=S(=O)(c1ccccc1)n1ccc2ccccc21	i	i	i	139	i	i	i
CCC(=O)Nc1cccc(NC(=S)NC(=O)c2ccc(Cl)cc2Cl)c1	i	i	i	i	nt	nt	nt
COCC1CCN(Cc2cn(-c3ccccc3F)nc2-c2cc(C)sc2C)CC1	i	i	i	i	nt	nt	nt
Cc1cc([N+](=O)[O-])nn1CCCC(=O)Nc1cc(Cl)ccc1Cl	i	i	i	i	nt	nt	nt
CCS(=O)(=O)Nc1c(C(=O)O)[nH]c2ccccc12	i	i	i	164	169	i	i
Cc1noc(C)c1S(=O)(=O)N(CC(=O)N1CCn2c1nc1ccccc12)c1ccc(C(C)C)cc1	i	i	i	149	138	i	i
Cc1ccc(-n2[nH]c(C)c(C=Nc3cc(C)ccn3)c2=O)cc1	i	i	i	138	i	i	i
CCN1CC(CN(C)Cc2nc(-c3ccc(C(F)(F)F)cc3)oc2C)CC1=O (stereo unspecified)	i	i	i	i	nt	nt	nt
COc1cccc(C(=O)Nc2ccc(C(=O)O)cc2)c1	i	i	i	i	nt	nt	nt
CNC(=S)N/N=C1\C(=O)c2cccc3cccc1c23	i	i	i	138	143	i	i
Cc1sc(NC(=O)c2ccco2)c(C(c2cccnc2)N2CCCC2)c1C (stereo unspecified)	i	i	i	i	nt	nt	nt
Cc1ccc(-c2nn(-c3ccccc3)cc2C(N)=O)o1	i	i	i	i	nt	nt	nt
CC1(C)Cc2nc3sc4c(SCC(=O)NCc5ccco5)ncnc4c3cc2CO1	i	i	i	i	nt	nt	nt
Cc1nc(NC(=O)c2cccc(Cl)c2)sc1C(=O)N1CCCCC1	i	i	i	i	nt	nt	nt
CC(=O)/C(N=Nc1cc(C)ccc1O)=C(\C)O	i	i	i	149	150	i	i
COC(=O)CCC(=O)Nc1ccc(C)cc1OC(=O)CCC(=O)OC	i	i	i	136	i	i	i
Cn1c(=O)oc2cc(S(=O)(=O)NCCC(=O)N3CCc4ccccc43)ccc21	i	i	i	140	i	i	i
O=C(O)c1cc2ccc3ccccc3c2oc1=O	i	i	i	152	i	i	i
Clc1ccc2[nH]cc(-c3nnnn3-c3ccccc3)c2c1	i	i	i	i	nt	nt	nt
CC1CCc2c(sc3ncn(Cc4ccc(C(=O)O)cc4)c(=O)c23)C1 (stereo unspecified)	i	i	i	i	nt	nt	nt
COc1ccccc1-c1nnc(Nc2nc3c(OC)cccc3s2)o1	i	i	i	142	i	137	141
O=[N+]([O-])c1ccc(Cl)c(S(=O)(=O)/N=C(/c2ccccc2)N2CCOCC2)c1	i	i	i	i	nt	nt	nt
O=C(CCCCn1c(=O)c2ccccc2n(Cc2ccccc2F)c1=O)NC1CCN(Cc2ccccc2)CC1	i	i	i	i	nt	nt	nt
CSc1nsc(SCC(=O)NC2CCCCC2)n1	i	i	i	137	i	i	i
CC1CN(C(=O)CSc2nc(-c3ccc(F)cc3)cs2)CC(C)O1 (stereo unspecified)	i	i	i	i	nt	nt	nt
CCn1c(SCc2nc3ccccc3s2)nnc1-c1cccs1	i	i	i	142	143	i	129
CCC(CC)C(=O)OCC(=O)Nc1cccc([N+](=O)[O-])c1	i	i	i	i	nt	nt	nt
